A selection: hits, their analogues and other compounds. The true share with any hit is near 1.7%.
M5 antag: CHRM5 antagonism in calcium assay; CHO-hM5 cells, Fluo-8 calcium fluorescence, ACh EC80; 0.59% of 360,000 active; P08912; AID 624040; inhibition, % at 3 µM;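 active = inhibition above a per-plate cutoff, the mean of that plate's test compounds plus 3 SD, cut at about 27% in these data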
Target sequence (P08912 whole entry, looked up): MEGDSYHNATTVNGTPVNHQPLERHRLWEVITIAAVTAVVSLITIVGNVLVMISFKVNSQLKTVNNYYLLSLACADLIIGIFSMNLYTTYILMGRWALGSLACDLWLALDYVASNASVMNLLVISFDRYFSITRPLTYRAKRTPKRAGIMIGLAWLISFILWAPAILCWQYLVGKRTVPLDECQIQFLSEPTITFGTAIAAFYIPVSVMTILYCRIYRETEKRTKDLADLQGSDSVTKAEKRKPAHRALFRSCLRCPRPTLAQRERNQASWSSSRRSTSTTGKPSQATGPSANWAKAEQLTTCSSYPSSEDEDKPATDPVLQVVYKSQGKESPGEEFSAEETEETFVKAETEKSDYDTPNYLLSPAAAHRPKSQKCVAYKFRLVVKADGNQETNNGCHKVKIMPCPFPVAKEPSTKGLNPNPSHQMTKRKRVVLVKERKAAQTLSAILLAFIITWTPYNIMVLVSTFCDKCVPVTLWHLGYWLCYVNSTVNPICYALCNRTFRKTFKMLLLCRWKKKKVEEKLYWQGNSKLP
CHO-K1 Ca ag: nonselective activator or artifact in parental CHO-K1 cells; AID 602248; Fluo-8 calcium fluorescence; scaled to maximal ATP response, vehicle zero; activation, % at 3 µM; 0.48% of 360,000 active; in the data active = activation above about 15%;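 note: untransfected CHO-K1 host cells lacking M1 receptor as counterscreen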
CHO-K1 Ca PAM: M1 PAM counterscreen hit in parental CHO-K1 cells | ATP EC20, Fluo-8 calcium fluorescence; 0% at ATP EC20, 100% at ATP max | activation, % at 3 µM | 0.02% of 360,000 active | AID 602247;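 active = activation above the run cutoff, the mean activation of all test compounds plus 3 SD, cut at about 40% in these data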;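 note: peak over basal fluorescence ratio in a 140 s read after ATP addition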
M5 PAM: positive allosteric modulators of human muscarinic M5 receptor; P08912; 0.3% of 360,000 active; activation, % at 3 µM; CHO-K1 hM5, Fluo-8 calcium, ACh EC20 PAM; 0% = ACh EC20, 100% = ACh EC100;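 active = activation above the run cutoff, the mean activation of all test compounds plus 3 SD, cut at about 18% in these data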
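Assay system – human M5 receptor in CHO-K1 cells · Read-out – % activation, ACh-normalized · Technique – Fluo-8 calcium fluorescence · Dosing – single-point, 3 µM nominal · Incubation – Fluo-8 loading 80 min at 37 °C plus 30 min room temperature · Repeats – singlicate, one well per test compound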
CHO-K1 Ca antag: M1 antagonist counterscreen hit in parental CHO-K1 cells | AID 602250 | ATP-induced calcium, Fluo-8 fluorescence | 0.6% of 360,000 active | inhibition, % at 3 µM;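 active = inhibition above a per-plate cutoff, the plate's mean sample inhibition plus 3 SD, cut at about 24% in these data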
CHRM5 agonist: agonists of human muscarinic M5 receptor (CHRM5) | 0.19% of 360,000 active | P08912 | activation, % at 3 µM | CHO-K1 hM5 cells, Fluo-8 calcium fluorescence; 0% DMSO wells, 100% maximal acetylcholine response;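 active = activation above the run's mean over test compounds plus 3 SD, cut at about 23% in these data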;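 note: signal is peak over basal fluorescence ratio across the kinetic read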
Each line names hits and unclear results; the compound was inactive in the other large screens; ! = not active in a repeat.

CC(O)(C#CCN1CCCCCC1)c1ccccc1 (stereo unspecified)	none
CN(c1ccc(Cl)cc1)c1cc2c(c3c1ccn3C)C1CCC2C1 (stereo unspecified)	none
COc1ccc(OC)c(NS(=O)(=O)c2ccc(-n3cccn3)cc2)c1	CHO-K1 Ca antag 26
O=C(Nc1ccccc1Cl)c1cc(C2CCCN(C(=O)OCCF)C2)on1 (stereo unspecified)	none
O=C(NCc1ccccc1)c1cc(C2COCCN2C(=O)c2ccc3c(c2)CCO3)on1 (stereo unspecified)	none
Cc1cc(C)n(-c2nc(NC(C)(C)C)nc(NC(C)(C)C)n2)n1	none
Cc1ccc(/C=C(\NC(=O)c2ccccc2)C(=O)NCCN2CCOCC2)o1	CHO-K1 Ca antag 24
O=C(NCc1ccccn1)C1CCCN(S(=O)(=O)c2ccc(Br)cc2)C1 (stereo unspecified)	CHO-K1 Ca antag 24
CC(=O)Nc1ccc(S(=O)(=O)N2CCC(NC(=O)C(Cc3cccn3C)NC(C)=O)CC2)cc1 (stereo unspecified)	M5 PAM 28
CC(C)=CC(=O)N1CCC(n2nccc2NC(=O)CCc2ccccc2)CC1	CHO-K1 Ca antag 40.0
CCCCc1ncc(CN2CCC(CC3CCCCO3)(C(=O)OCC)CC2)[nH]1 (stereo unspecified)	none
Cc1cc(C)n(-c2nc(Nc3ccccc3C(F)(F)F)nc(-n3nc(C)cc3C)n2)n1	M5 antag 30, CHO-K1 Ca ag 19
CCCCCn1c(=O)c2ccccc2n2c(=S)[nH]nc12	none
Cc1ccc(SCCNS(=O)(=O)c2ccc(F)cc2)cc1	none
CCCOc1ccc(-c2csc3ncn(Cc4ccc(C(=O)O)cc4)c(=O)c23)cc1	none
CN(C)c1ccc(/C=C/c2nc3ccccc3c(=O)n2-c2ccc(C(=O)O)cc2)cc1	CHO-K1 Ca ag 17, CHRM5 agonist 26
C=CCN1CC(c2nc3ccccc3n2Cc2cccc3ccccc23)CC1=O (stereo unspecified)	none
COc1cc(/C=C2/C(=N)N3C(=NC2=O)SN=C3S(C)(=O)=O)ccc1OS(=O)(=O)c1ccc(C)cc1	none
NCC(c1ccc(Cl)cc1Cl)c1c[nH]c2ccccc12 (stereo unspecified)	CHO-K1 Ca ag 15, CHO-K1 Ca antag 25
CC(Oc1ccc(Br)cc1)C(=O)Nc1ccc(S(=O)(=O)N(C)C2CCN(C)CC2)cc1 (stereo unspecified)	CHO-K1 Ca ag 55, CHO-K1 Ca antag 57, CHRM5 agonist 62
COC(=O)C1=C(C(=O)OC)[C@@H]2N(Cc3ccccc3)c3ccccc3[C@@]23C[C@@H](C(=O)OC)N(C(=O)CC(C)C)C3=N1	none
CC(=O)NC1C(=O)N=C(SC(C)C(=O)Nc2cccc(Cl)c2)NC1=O (stereo unspecified)	CHO-K1 Ca ag 15
OC1(C#CCCN2CCCCC2)c2ccccc2-c2ccccc21	M5 antag 90
COc1ccc(-c2noc(CCCCC(=O)N3CCN(c4cc(C)ccc4C)CC3)n2)cc1	M5 antag 32
O=C(Nc1ccc(OC(=O)c2ccco2)cc1)c1ccco1	CHO-K1 Ca antag 28.0
Fc1ccc(NC(=S)N2CCCC2)cc1	none
CC1SC(c2ccccc2)N(CC(O)c2ccc([N+](=O)[O-])cc2)C1=O (stereo unspecified)	CHO-K1 Ca antag 25
O=C(NC(=S)NNC(=O)c1ccccc1O)c1ccccc1	none
COc1cc(NC(=O)C2(C)CCCN2C(=O)C(C)C)cc(OC)c1OC (stereo unspecified)	none
COC(CNC(=O)c1ccc2c(c1)ncn2-c1cccc(C)c1)OC	none
CC(=O)Nc1ccc(Cl)cc1C(=O)c1ccc[nH]1	none
CC(C)C(=O)N1CCN(c2ccc([N+](=O)[O-])cc2Cl)CC1	none
COc1ccc(OCC(=O)NCCNC(=O)c2cccnc2)cc1	M5 antag 48
CN1CCC(OC(=O)COc2ccc(Br)cc2)CC1	none
Nc1cnccc1C(=O)O	CHRM5 agonist 24
O=C(CSc1nnc2n1CCCN2)c1ccc([N+](=O)[O-])cc1	CHO-K1 Ca ag 19
COc1ccc(NC(=O)CCN2CCN(S(=O)(=O)c3ccc(Cl)cc3)CC2)cc1	none
CCC(C(=O)NCCC(C)C)n1ccc2cc(S(=O)(=O)N3CCCCC3)ccc21 (stereo unspecified)	M5 antag 34
Cc1cccc(NC(=O)CCc2ccccc2)c1C	M5 PAM 26
Cc1ccc(C)c(NC(=O)CCCCCN2C(=O)[C@@H]3Cc4ccccc4CN3C2=O)c1	none
O=c1[nH]c2cc3c(cc2cc1CN(CCc1ccccc1)C(=S)NCCCN1CCOCC1)OCCO3	CHO-K1 Ca antag 60
O=C(NCc1ccccc1)C(CCc1ccccc1)n1c(=O)c(-c2ccccc2)nc2ccccc21 (stereo unspecified)	M5 PAM 20 (no result: CHO-K1 Ca ag, CHO-K1 Ca PAM, CHO-K1 Ca antag)
O=C(COc1ncnc2ccccc12)N1CCN(S(=O)(=O)c2ccccc2)CC1	none
COc1ccc(NC(=O)Nc2ccc(OCC(=O)N3CCOCC3)cc2)cc1OC	none
CCOc1ccccc1NC(=O)C(OC(=O)c1cnc(C)cn1)c1ccccc1 (stereo unspecified)	CHO-K1 Ca PAM 46
Cn1cc(CN2CCC(n3nccc3NC(=O)CCOc3ccccc3)CC2)cn1	M5 antag 29.4
O=[N+]([O-])c1cc(-n2cnnn2)ccc1N1CCC(Cc2ccccc2)CC1	CHO-K1 Ca antag 25
Cc1ccc(S(=O)(=O)N(C)C)cc1NC(=S)Nc1ccc2cn[nH]c2c1	none
S=c1[nH]nc(Cn2nnc3ccccc32)n1-c1ccccc1	none
Cc1ccc(-n2c(-c3ccc(Br)cc3)c[n+]3c2CCc2ccc4cccnc4c2-3)cc1	M5 antag 35.7
COc1ccc(C(=O)Nc2ccc(Oc3ncnc4sc(-c5ccccc5)cc34)cc2)cc1OC	CHO-K1 Ca ag 16
CN(C)CCCN(C(=O)CCOc1ccccc1)c1nc2c(F)cccc2s1	none
O=C(Nc1ccc(OCC(F)(F)C(F)F)c(C(F)(F)F)c1)c1ccccc1O	CHO-K1 Ca antag 24
Clc1ccc(OCCN2CCN(c3ncnc4sccc34)CC2)cc1	M5 antag 33, CHO-K1 Ca antag 34
CN(C)CCCN(CCCNC(=O)/C=N/O)Cc1ccccc1	none
COc1ccc(C)cc1S(=O)(=O)N1c2ccccc2CC1C (stereo unspecified)	none
Nn1c(=O)c2ccccc2n2c(SCc3ccccc3)nnc12	M5 antag 29, M5 PAM 38
COc1ccc(C2=Nc3ccccc3NC(=O)C2N(CCCn2ccnc2)C(=O)c2cccc(S(C)(=O)=O)c2)cc1 (stereo unspecified)	none
Cc1oc(-c2ccc(Cl)cc2)nc1CS(=O)CC(=O)NCCCN1CCN(Cc2ccccc2)CC1 (stereo unspecified)	M5 antag 31
COc1cc2c(cc1OC)C(C)N(S(=O)(=O)c1ccc(C)cc1)CC2 (stereo unspecified)	none
